Measured values taken from ChEMBL document CHEMBL2311452 (J Med Chem, 2013).

Columns and labels:
[1] = Tmax in Sprague-Dawley rat at 10 mg/kg, po; assay type: ADME, organism-based; parameters: dose 10 mg/kg, route oral; settings: in vivo
In short: (§1)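 Single 10 mg/kg oral dose given to male Sprague-Dawley rats (~250 g), three per group. Blood was sampled via the retrobulbar vein at 0, 5, 15 and 30 min and at 1, 2, 5, 8 and 24 h. Plasma concentrations were measured by LC/MS/MS, and parameters came from noncompartmental analysis of mean plasma concentrations.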

[2] = Cmax in Sprague-Dawley rat at 10 mg/kg, po; assay type: ADME, organism-based; parameters: dose 10 mg/kg, route oral; settings: in vivo; in short: as §1
[3] = Clearance in Sprague-Dawley rat at 10 mg/kg, iv; assay type: ADME, organism-based; parameters: dose 10 mg/kg, route intravenous; settings: in vivo
[4] = Oral bioavailability in Sprague-Dawley rat at 10 mg/kg; assay type: ADME, organism-based; settings: in vivo; in short: as §1
[5] = Volume of distribution at steady state in Sprague-Dawley rat at 10 mg/kg, iv; assay type: ADME, organism-based; parameters: dose 10 mg/kg, route intravenous; settings: in vivo, read-out: Vdss
[6] = Terminal half life in Sprague-Dawley rat at 10 mg/kg, po; assay type: ADME, organism-based; parameters: dose 10 mg/kg, route oral; settings: in vivo, read-out: beta t1/2 (converted)
In short: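 Single 10 mg/kg oral dose given to male Sprague-Dawley rats (~250 g), three per group. Plasma concentrations were measured by LC/MS/MS, and parameters came from noncompartmental analysis of mean plasma concentrations.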

[7] = Terminal half life in Sprague-Dawley rat at 10 mg/kg, iv; assay type: ADME, organism-based; parameters: dose 10 mg/kg, route intravenous; settings: in vivo, read-out: beta t1/2 (converted)
[8] = biological target: T1, Neuraminidase (Influenza A virus, UniProt B4URF0); experiment: Inhibition of Influenza A virus (A/Sydney/5/1997(H3N2)) neuraminidase infected in chick embryo using MUNANA as substrate after 1 hr by spectrophotometric analysis
T1 sequence (B4URF0 whole entry): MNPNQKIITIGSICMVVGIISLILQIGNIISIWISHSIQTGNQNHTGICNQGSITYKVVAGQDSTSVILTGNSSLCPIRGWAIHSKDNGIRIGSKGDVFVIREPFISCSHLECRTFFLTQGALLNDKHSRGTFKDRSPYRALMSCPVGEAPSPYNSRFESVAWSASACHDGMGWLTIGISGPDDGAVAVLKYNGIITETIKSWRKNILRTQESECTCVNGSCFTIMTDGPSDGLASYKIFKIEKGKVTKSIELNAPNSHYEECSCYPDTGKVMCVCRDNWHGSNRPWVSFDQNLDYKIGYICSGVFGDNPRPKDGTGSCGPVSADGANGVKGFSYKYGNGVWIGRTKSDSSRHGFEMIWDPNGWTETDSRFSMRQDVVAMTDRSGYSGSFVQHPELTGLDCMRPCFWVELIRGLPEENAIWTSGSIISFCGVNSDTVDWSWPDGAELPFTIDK

[9] = biological target: T1, Neuraminidase; experiment: Inhibition of Influenza A virus (A/Indonesia/5/2005(H5N1)) neuraminidase infected in chick embryo using MUNANA as substrate after 1 hr by spectrophotometric analysis
[10] = biological target: T1, Neuraminidase; experiment: Inhibition of influenza A virus (A/Guangdong/376/2001(H1N1)) neuraminidase infected in chick embryo using MUNANA as substrate after 1 hr by spectrophotometric analysis
[11] = biological target: Neuraminidase (Influenza A virus) (UniProt B4URF0); experiment: Inhibition of influenza A virus (A/Guangdong/376/2001(H1N1)) neuraminidase infected in chick embryo using MUNANA as substrate at 1 uM after 1 hr by spectrophotometric analysis
Sequence of Neuraminidase (Influenza A virus) (B4URF0 as listed by the source): as the sequence (B4URF0 whole entry) above

[12] = biological target: T1, Neuraminidase; experiment: Inhibition of Influenza A virus Mississippi/1/85(H3N2) neuraminidase
[13] = biological target: T1, Neuraminidase; experiment: Inhibition of Influenza A virus H5N1 neuraminidase
[14] = biological target: T1, Neuraminidase; experiment: Inhibition of Influenza A virus […]/78(H1N1) neuraminidase
[15] = Mean residence time in Sprague-Dawley rat at 2 mg/kg, iv; assay type: ADME, organism-based; parameters: dose 2 mg/kg, route intravenous; settings: in vivo
In short: (§2)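 Male Sprague-Dawley rats (~250 g), three per group, given a single 2 mg/kg intravenous dose. Blood samples were drawn via the retrobulbar vein at 0, 5, 15 and 30 min and at 1, 2, 5, 8 and 24 h. Plasma levels were quantified by LC/MS/MS, and parameters were derived by noncompartmental analysis of mean plasma concentrations.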

[16] = Volume of distribution at steady state in Sprague-Dawley rat at 2 mg/kg, iv; assay type: ADME, organism-based; parameters: dose 2 mg/kg, route intravenous; settings: in vivo, read-out: Vdss; in short: as §2
[17] = Terminal half life in Sprague-Dawley rat at 2 mg/kg, iv; assay type: ADME, organism-based; parameters: dose 2 mg/kg, route intravenous; settings: in vivo, read-out: beta t1/2 (converted); in short: as §2
[18] = AUC (0 to 8 hrs) in Sprague-Dawley rat at 10 mg/kg, po; assay type: ADME, organism-based; parameters: time < 8 hr, dose 10 mg/kg, route oral; settings: plasma
In short: (§3)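 Male Sprague-Dawley rats (~250 g), three per group. One group received 10 mg/kg orally and the other 2 mg/kg intravenously. Blood was drawn from the retrobulbar vein at 0, 5, 15 and 30 min and at 1, 2, 5, 8 and 24 h. Plasma levels were measured by LC/MS/MS, and parameters were calculated by noncompartmental analysis of mean plasma concentrations.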

[19] = Clearance in Sprague-Dawley rat at 2 mg/kg, iv; assay type: ADME, organism-based; parameters: dose 2 mg/kg, route intravenous; settings: in vivo; in short: as §2
[20] = Mean residence time in Sprague-Dawley rat at 10 mg/kg, po; assay type: ADME, organism-based; parameters: dose 10 mg/kg, route oral; settings: in vivo; in short: as §1
[21] = AUC (0 to 8 hrs) in Sprague-Dawley rat at 2 mg/kg, iv; assay type: ADME, organism-based; parameters: time < 8 hr, dose 2 mg/kg, route intravenous; settings: plasma; in short: as §3
[22] = Cmax in Sprague-Dawley rat at 2 mg/kg, iv; assay type: ADME, organism-based; parameters: dose 2 mg/kg, route intravenous; settings: in vivo; in short: as §2

Compound | IC50 [8] | IC50 [9] | IC50 [10] | also measured
CCOC(=O)C1=C[C@@H](OC(CC)CC)[C@H](NC(C)=O)[C@@H](N)C1.O=P(O)(O)O [OSELTAMIVIR PHOSPHATE] | – | – | – | Tmax [1]: 4 h; Cmax [2]: 30 ng/mL; clearance [3]: 25 mL/min/kg; bioavailability [4]: 4.3%; Vd [5]: 1.3 L/kg; half-life [6]: 10.6 h; half-life [7]: 1.6 h
CC(=O)N[C@H]1[C@H]([C@H](O)[C@H](O)CO)OC(C(=O)N[C@@H](CC(C)C)C(=O)O)=C[C@@H]1N | 647 µM | 669 µM | 159 µM | –
CC(=O)N[C@H]1[C@H]([C@H](O)[C@H](O)CO)OC(C(=O)N[C@H](C(=O)O)C(C)C)=C[C@@H]1NC(=N)N | 0.107 µM | 4.19 µM | 2.14 µM | –
CC(=O)N[C@H]1[C@H]([C@H](O)[C@H](O)CO)OC(C(=O)O)=C[C@@H]1N=C(N)N [ZANAMIVIR] | – | – | – | Tmax [1]: 1.2 h; Cmax [2]: 60 ng/mL; clearance [3]: 31.7 mL/min/kg; Vd [5]: 0.8 L/kg; half-life [7]: 1.1 h
CC(=O)N[C@H]1[C@H]([C@H](O)[C@H](O)CO)OC(C(=O)NCc2ccc(C)cc2)=C[C@@H]1NC(=N)N | 0.85 µM | 0.28 µM | 0.26 µM | –
CC(=O)N[C@H]1[C@H]([C@H](O)[C@H](O)CO)OC(C(=O)N[C@H](C(=O)O)C(C)C)=C[C@@H]1N | 5.15 µM | 4.3 µM | 2.25 µM | –
CC(=O)N[C@H]1[C@H]([C@H](O)[C@H](O)CO)OC(C(=O)N2CCC[C@@H](C(=O)O)C2)=C[C@@H]1N | 146 µM | 162 µM | 103 µM | –
CC(=O)N[C@H]1[C@H]([C@H](O)[C@H](O)CO)OC(C(=O)NCCC(=O)O)=C[C@@H]1NC(=N)N | 0.5 µM | 0.07 µM | 0.36 µM | –
CC(=O)N[C@H]1[C@H]([C@H](O)[C@H](O)CO)OC(C(=O)N[C@@H](CC(C)C)C(=O)O)=C[C@@H]1O | 918 µM | > 1000 µM | > 1000 µM | –
COc1ccc(CNC(=O)C2=C[C@H](O)[C@@H](NC(C)=O)[C@H]([C@H](O)[C@H](O)CO)O2)cc1 | 858 µM | > 1000 µM | > 1000 µM | –
CC(=O)N[C@H]1[C@H]([C@H](O)[C@H](O)CO)OC(C(=O)N[C@@H](CC(C)C)C(=O)O)=C[C@@H]1NC(=N)N | 22.5 µM | 3.51 µM | 5.11 µM | –
CC[C@H](C)[C@H](NC(=O)C1=C[C@H](O)[C@@H](NC(C)=O)[C@H]([C@H](O)[C@H](O)CO)O1)C(=O)O | 790 µM | 939 µM | > 1000 µM | –
CC(=O)N[C@H]1[C@H]([C@H](O)[C@H](O)CO)OC(C(=O)N2CCC(C(=O)O)CC2)=C[C@@H]1N | 5.86 µM | 5.76 µM | 6.33 µM | –
CC(=O)N[C@H]1[C@H]([C@H](O)[C@H](O)CO)OC(C(=O)NCc2cccc(Cl)c2)=C[C@@H]1NC(=N)N | – | – | – | inhibition [11]: 51%
CC(=O)N[C@H]1[C@H]([C@H](O)[C@H](O)CO)OC(C(=O)N[C@H](C(=O)O)C(C)C)=C[C@@H]1O | 688 µM | 793 µM | > 1000 µM | –
CC(=O)N[C@H]1[C@H]([C@H](O)[C@H](O)CO)OC(C(=O)NCC(=O)O)=C[C@@H]1N | 16.7 µM | 8.67 µM | 13.9 µM | –
CC(=O)N[C@H]1[C@H]([C@H](O)[C@H](O)CO)OC(C(=O)N[C@@H](CCC(=O)O)C(=O)O)=C[C@@H]1NC(=N)N | 0.81 µM | 0.16 µM | 0.45 µM | –
CC(=O)N[C@H]1[C@H]([C@H](O)[C@H](O)CO)OC(C(=O)NCc2ccccc2)=C[C@@H]1O | 707 µM | 822 µM | 143 µM | –
CC(=O)N[C@H]1[C@H]([C@H](O)[C@H](O)CO)OC(C(=O)O)=C[C@@H]1O [NEU5AC2EN] | – | – | – | IC50 [12]: 52 µM; IC50 [13]: 0.012 µM; IC50 [14]: 240 µM
CC(=O)N[C@H]1[C@H]([C@H](O)[C@H](O)CO)OC(C(=O)N[C@@H](C)C(=O)O)=C[C@@H]1NC(=N)N | 0.41 µM | 0.063 µM | 0.1 µM | –
CC(=O)N[C@H]1[C@H]([C@H](O)[C@H](O)CO)OC(C(=O)N2CCOCC2)=C[C@@H]1O | 52.9 µM | 66.7 µM | 98.9 µM | –
CC(=O)N[C@H]1[C@H]([C@H](O)[C@H](O)CO)OC(C(=O)NCc2ccc(F)cc2)=C[C@@H]1NC(=N)N | – | – | – | inhibition [11]: 54.8%
CC(=O)N[C@H]1[C@H]([C@H](O)[C@H](O)CO)OC(C(=O)NCc2ccccc2F)=C[C@@H]1NC(=N)N | 0.89 µM | 0.26 µM | 0.24 µM | –
CC(=O)N[C@H]1[C@H]([C@H](O)[C@H](O)CO)OC(C(=O)NCc2cccc(F)c2)=C[C@@H]1NC(=N)N | 0.013 µM | 0.001 µM | 0.09 µM | Tmax [1]: 1 h; MRT [15]: 0.65 h; Cmax [2]: 260 nM; Vd [16]: 0.23 L/kg; half-life [17]: 0.69 h; AUC(0-t) at 8 h [18]: 378 ng·h/mL; clearance [19]: 5.83 mL/min/kg; MRT [20]: 6.29 h; bioavailability [4]: 1.41%; AUC(0-t) at 8 h [21]: 5380 ng·h/mL; Cmax [22]: 8800 ng/mL; half-life [6]: 2.96 h
CC(=O)N[C@H]1[C@H]([C@H](O)[C@H](O)CO)OC(C(=O)N[C@H](C(=O)O)c2ccccc2)=C[C@@H]1O | 60 µM | 74.4 µM | 60.5 µM | –
